# In PubChem BioAssay AID624007 (Broad Institute, 2012):
# Active and inactive are the calls of the source.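 The calls were made as follows: active = compounds lowering the uptake signal whose fitted half-maximal concentration is at most twice their top valid dose; inconclusive = flat curve between 30% and 70% signal loss, or poor fit; inactive = opposite direction, flat near zero, or potency beyond limit.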
# Assay: DiI-HDL uptake inhibition in parental ldlA7 cells, dose response, counter-screen for SR-BI HDL uptake inhibitor project, cell-based, CHO ldlA7, fluorescence, dry powder, set 2 (AID 624007)
# Settings: 3 h, at 35000 nM
# Procedure, shortened: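 Assay system: ldlA7 CHO cells without LDL receptor, no mSR-BI overexpression; Medium: HEPES-buffered (pH 7.4) F12 plus 0.5% fatty acid-free BSA; Reagent: DiI-labelled HDL, 10 µg/mL final; Schedule: 3 h co-incubation of compounds and DiI-HDL at 37 °C; Detection: DiI fluorescence, bottom read, Ex 550/Em 595 nm.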
row,Compound,"DiI-HDL uptake signal change vs neutral control (%), lower = more inhibition"
1,C=CCOC(=O)N(C)C[C@@H]1Oc2ccc(N)cc2C(=O)N([C@H](C)CO[Si](C)(C)C(C)(C)C)C[C@H]1C,4.25% (inactive)
2,C=CCOC(=O)N(C)C[C@@H]1Oc2ccc(NC(=O)NC(C)C)cc2C(=O)N([C@H](C)CO[Si](C)(C)C(C)(C)C)C[C@H]1C,18.2% (inactive)
3,CC(C)NC(=O)Nc1ccc2c(c1)C(=O)N([C@@H](C)CO)C[C@@H](C)[C@H](CN(C)S(=O)(=O)c1ccc(Cl)cc1)O2,-2.49% (inactive)
4,C=CCOC(=O)N(C)C[C@@H]1Oc2ccc(NC(=O)OCC3c4ccccc4-c4ccccc43)cc2C(=O)N([C@H](C)CO)C[C@H]1C,18.3% (inactive)
